ChEMBL document CHEMBL4261538, “Synthesis and molecular docking studies of xanthone attached amino acids as potential antimicrobial and anti-inflammatory agents” (Medchemcomm, 2017)
Converted amounts (≈) assume the structure as drawn.

Experiments:
[1] = test system: Staphylococcus aureus; assay: Antibacterial activity against Staphylococcus aureus at 100 ug/ml incubated for 24 hrs by agar well diffusion method; type: functional; conditions: read-out: DIZ
Summary of the method: (§1)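 Bacteria grown in nutrient broth at 37 °C for 24 h, then subcultured at room temperature. Compounds dissolved in DMSO at 5 mg mL⁻¹ and 5–20 µL added to 6 mm wells, giving 25, 50, 75, 100 µg per well. Gentamicin was the positive control and DMSO the negative control. Plates held at 37 °C for 24 h, then inhibition zone diameter (mm) measured. Values are means of three determinations.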

[2] = test system: Fusarium oxysporum; assay: Antifungal activity against Fusarium oxysporum at 100 ug/ml incubated for 48 hrs by agar well diffusion method; type: functional; conditions: read-out: DIZ
Summary of the method: (§2)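 Compounds dissolved in DMSO at 5 mg mL⁻¹ and 5–20 µL added to 6 mm wells, giving 25, 50, 75, 100 µg per well. Bavistin was the positive control and DMSO the negative control. Plates incubated at 28 °C for 48 h, then inhibition zone diameter (mm) measured. Values are means of three determinations.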

[3] = test system: Candida albicans; assay: Antifungal activity against Candida albicans incubated for 48 to 72 hrs by microdilution method; type: functional
Summary of the method: (§3)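 Sabouraud agar plates inoculated with fungal suspension at 10⁵ CFU mL⁻¹ plus serially diluted compounds and bavistin reference, both in DMSO. Incubated at 25 °C for 48–72 h. MIC is the lowest concentration completely inhibiting growth. Values are means of three determinations.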

[4] = test system: Staphylococcus aureus; assay: Induction of cell membrane damage in Staphylococcus aureus assessed as cell content leakage at MIC by spectrophotometric method; type: functional, organism-based; conditions: TDE = time-dependent effect
Summary of the method: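 Log-phase S. aureus inoculated into 0.1% sterile peptone water, with an untreated control, and held at 37 °C for 0, 30, 60 and 120 min. 1 mL of broth centrifuged and supernatant OD read at 260 nm to measure released DNA. Run in triplicate, repeated three times.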

[5] = test system: Candida albicans; assay: Antifungal activity against Candida albicans at 100 ug/ml incubated for 48 hrs by agar well diffusion method; type: functional; conditions: read-out: DIZ; summary of the method: as §2
[6] = test system: Fusarium oxysporum; assay: Antifungal activity against Fusarium oxysporum at 75 ug/ml incubated for 48 hrs by agar well diffusion method; type: functional; conditions: read-out: DIZ; summary of the method: as §2
[7] = test system: Staphylococcus aureus; assay: Antibacterial activity against Staphylococcus aureus at 75 ug/ml incubated for 24 hrs by agar well diffusion method; type: functional; conditions: read-out: DIZ; summary of the method: as §1
[8] = test system: Escherichia coli; assay: Antibacterial activity against Escherichia coli incubated for 24 hrs by microdilution method; type: functional
[9] = test system: Klebsiella pneumoniae; assay: Antibacterial activity against Klebsiella pneumoniae at 50 ug/ml incubated for 24 hrs by agar well diffusion method; type: functional; conditions: read-out: DIZ; summary of the method: as §1
[10] = test system: Bacillus subtilis; assay: Antibacterial activity against Bacillus subtilis at 100 ug/ml incubated for 24 hrs by agar well diffusion method; type: functional; conditions: read-out: DIZ; summary of the method: as §1
[11] = test system: Escherichia coli; assay: Antibacterial activity against Escherichia coli at 50 ug/ml incubated for 24 hrs by agar well diffusion method; type: functional; conditions: read-out: DIZ; summary of the method: as §1
[12] = test system: Aspergillus niger; assay: Antifungal activity against Aspergillus niger at 25 ug/ml incubated for 48 hrs by agar well diffusion method; type: functional; conditions: read-out: DIZ; summary of the method: as §2
[13] = test system: Aspergillus niger; assay: Antifungal activity against Aspergillus niger at 100 ug/ml incubated for 48 hrs by agar well diffusion method; type: functional; conditions: read-out: DIZ; summary of the method: as §2
[14] = test system: Klebsiella pneumoniae; assay: Antibacterial activity against Klebsiella pneumoniae at 100 ug/ml incubated for 24 hrs by agar well diffusion method; type: functional; conditions: read-out: DIZ; summary of the method: as §1
[15] = test system: Aspergillus niger; assay: Antifungal activity against Aspergillus niger at 50 ug/ml incubated for 48 hrs by agar well diffusion method; type: functional; conditions: read-out: DIZ; summary of the method: as §2
[16] = test system: Fusarium oxysporum; assay: Antifungal activity against Fusarium oxysporum at 50 ug/ml incubated for 48 hrs by agar well diffusion method; type: functional; conditions: read-out: DIZ; summary of the method: as §2
[17] = test system: Escherichia coli; assay: Antibacterial activity against Escherichia coli at 100 ug/ml incubated for 24 hrs by agar well diffusion method; type: functional; conditions: read-out: DIZ; summary of the method: as §1
[18] = test system: Aspergillus niger; assay: Antifungal activity against Aspergillus niger incubated for 48 to 72 hrs by microdilution method; type: functional; summary of the method: as §3
[19] = test system: Candida albicans; assay: Antifungal activity against Candida albicans at 75 ug/ml incubated for 48 hrs by agar well diffusion method; type: functional; conditions: read-out: DIZ; summary of the method: as §2
[20] = test system: Escherichia coli; assay: Antibacterial activity against Escherichia coli at 75 ug/ml incubated for 24 hrs by agar well diffusion method; type: functional; conditions: read-out: DIZ; summary of the method: as §1
[21] = test system: Klebsiella pneumoniae; assay: Antibacterial activity against Klebsiella pneumoniae at 25 ug/ml incubated for 24 hrs by agar well diffusion method; type: functional; conditions: read-out: DIZ; summary of the method: as §1
[22] = test system: Aspergillus niger; assay: Antifungal activity against Aspergillus niger at 75 ug/ml incubated for 48 hrs by agar well diffusion method; type: functional; conditions: read-out: DIZ; summary of the method: as §2
[23] = test system: Klebsiella pneumoniae; assay: Antibacterial activity against Klebsiella pneumoniae at 75 ug/ml incubated for 24 hrs by agar well diffusion method; type: functional; conditions: read-out: DIZ; summary of the method: as §1
[24] = test system: Candida albicans; assay: Antifungal activity against Candida albicans at 50 ug/ml incubated for 48 hrs by agar well diffusion method; type: functional; conditions: read-out: DIZ; summary of the method: as §2
[25] = test system: Bacillus subtilis; assay: Antibacterial activity against Bacillus subtilis at 50 ug/ml incubated for 24 hrs by agar well diffusion method; type: functional; conditions: read-out: DIZ; summary of the method: as §1
[26] = test system: Erythrocyte; assay: Anti-inflammatory activity in human RBC assessed as inhibition of hypotonic solution-induced hemolysis after 10 mins by spectrophotometric method; type: functional, cell-based
Summary of the method: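 Human blood (heparinized) washed with 0.9% saline, packed cells made into a 40% v/v stock in isotonic phosphate buffer (154 mM NaCl, 10 mM sodium phosphate, pH 7.4). Stock RBC mixed with hypotonic buffer (50 mM NaCl, 10 mM phosphate, pH 7.4) plus sample at 20–100 µg mL⁻¹.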

[27] = test system: Bacillus subtilis; assay: Antibacterial activity against Bacillus subtilis at 25 ug/ml incubated for 24 hrs by agar well diffusion method; type: functional; conditions: read-out: DIZ; summary of the method: as §1
[28] = test system: Staphylococcus aureus; assay: Antibacterial activity against Staphylococcus aureus at 50 ug/ml incubated for 24 hrs by agar well diffusion method; type: functional; conditions: read-out: DIZ; summary of the method: as §1
[29] = test system: Staphylococcus aureus; assay: Antibacterial activity against Staphylococcus aureus at 25 ug/ml incubated for 24 hrs by agar well diffusion method; type: functional; conditions: read-out: DIZ; summary of the method: as §1
[30] = test system: Staphylococcus aureus; assay: Antibacterial activity against Staphylococcus aureus incubated for 24 hrs by microdilution method; type: functional
[31] = test system: Fusarium oxysporum; assay: Antifungal activity against Fusarium oxysporum at 25 ug/ml incubated for 48 hrs by agar well diffusion method; type: functional; conditions: read-out: DIZ; summary of the method: as §2
[32] = test system: Bacillus subtilis; assay: Antibacterial activity against Bacillus subtilis incubated for 24 hrs by microdilution method; type: functional
[33] = test system: Klebsiella pneumoniae; assay: Antibacterial activity against Klebsiella pneumoniae incubated for 24 hrs by microdilution method; type: functional
[34] = test system: Candida albicans; assay: Antifungal activity against Candida albicans at 25 ug/ml incubated for 48 hrs by agar well diffusion method; type: functional; conditions: read-out: DIZ; summary of the method: as §2
[35] = test system: Bacillus subtilis; assay: Antibacterial activity against Bacillus subtilis at 75 ug/ml incubated for 24 hrs by agar well diffusion method; type: functional; conditions: read-out: DIZ; summary of the method: as §1
[36] = test system: Fusarium oxysporum; assay: Antifungal activity against Fusarium oxysporum incubated for 48 to 72 hrs by microdilution method; type: functional; summary of the method: as §3
[37] = test system: Escherichia coli; assay: Antibacterial activity against Escherichia coli at 25 ug/ml incubated for 24 hrs by agar well diffusion method; type: functional; conditions: read-out: DIZ; summary of the method: as §1

Compound | zone of inhibition at 100 µg/mL [1] | zone of inhibition at 100 µg/mL [2] | MIC [3] | Activity [4] | zone of inhibition at 100 µg/mL [5] | zone of inhibition at 75 µg/mL [6] | zone of inhibition at 75 µg/mL [7] | MIC [8] | zone of inhibition at 50 µg/mL [9] | zone of inhibition at 100 µg/mL [10] | zone of inhibition at 50 µg/mL [11] | zone of inhibition at 25 µg/mL [12] | zone of inhibition at 100 µg/mL [13] | zone of inhibition at 100 µg/mL [14] | zone of inhibition at 50 µg/mL [15] | zone of inhibition at 50 µg/mL [16] | zone of inhibition at 100 µg/mL [17] | MIC [18] | zone of inhibition at 75 µg/mL [19] | zone of inhibition at 75 µg/mL [20] | further results
CC(C)(C)OC(=O)N1CCC[C@H]1C(=O)Oc1ccc2c(=O)c3ccccc3oc2c1 | 33 mm | 35 mm | 24 µg/mL (≈ 58.6 µM) | Tde | 34 mm | 29 mm | 29 mm | 25 µg/mL (≈ 61.1 µM) | 21 mm | 35 mm | 26 mm | 17 mm | 33 mm | 32 mm | 24 mm | 24 mm | 36 mm | 29 µg/mL (≈ 70.8 µM) | 27 mm | 31 mm | zone of inhibition at 25 µg/mL [21]: 13 mm; zone of inhibition at 75 µg/mL [22]: 30 mm; zone of inhibition at 75 µg/mL [23]: 27 mm; zone of inhibition at 50 µg/mL [24]: 22 mm; zone of inhibition at 50 µg/mL [25]: 24 mm; IC50 [26]: 34 µg/mL (≈ 83 µM); zone of inhibition at 25 µg/mL [27]: 15 mm; zone of inhibition at 50 µg/mL [28]: 24 mm; zone of inhibition at 25 µg/mL [29]: 17 mm; MIC [30]: 27 µg/mL (≈ 65.9 µM); zone of inhibition at 25 µg/mL [31]: 20 mm; MIC [32]: 26 µg/mL (≈ 63.5 µM); MIC [33]: 24 µg/mL (≈ 58.6 µM); zone of inhibition at 25 µg/mL [34]: 16 mm; zone of inhibition at 75 µg/mL [35]: 31 mm; MIC [36]: 25 µg/mL (≈ 61.1 µM); zone of inhibition at 25 µg/mL [37]: 17 mm
CC(C)(C)OC(=O)N[C@@H](Cc1c[nH]c2ccccc12)C(=O)Oc1ccc2c(=O)c3ccccc3oc2c1 | 40 mm | 40 mm | 19 µg/mL (≈ 38.1 µM) | Tde | 42 mm | 35 mm | 35 mm | 16 µg/mL (≈ 32.1 µM) | 29 mm | 39 mm | 30 mm | 24 mm | 44 mm | 41 mm | 31 mm | 30 mm | 41 mm | 20 µg/mL (≈ 40.1 µM) | 37 mm | 37 mm | zone of inhibition at 25 µg/mL [21]: 22 mm; zone of inhibition at 75 µg/mL [22]: 36 mm; zone of inhibition at 75 µg/mL [23]: 36 mm; zone of inhibition at 50 µg/mL [24]: 31 mm; zone of inhibition at 50 µg/mL [25]: 29 mm; IC50 [26]: 24 µg/mL (≈ 48.1 µM); zone of inhibition at 25 µg/mL [27]: 23 mm; zone of inhibition at 50 µg/mL [28]: 29 mm; zone of inhibition at 25 µg/mL [29]: 22 mm; MIC [30]: 18 µg/mL (≈ 36.1 µM); zone of inhibition at 25 µg/mL [31]: 21 mm; MIC [32]: 17 µg/mL (≈ 34.1 µM); MIC [33]: 20 µg/mL (≈ 40.1 µM); zone of inhibition at 25 µg/mL [34]: 24 mm; zone of inhibition at 75 µg/mL [35]: 33 mm; MIC [36]: 21 µg/mL (≈ 42.1 µM); zone of inhibition at 25 µg/mL [37]: 24 mm
